Experimental findings from ChEMBL document CHEMBL3399974, “Discovery and SAR of novel series of imidazopyrimidinones and dihydroimidazopyrimidinones as positive allosteric modulators of the metabotropic glutamate receptor 5 (mGlu5)” (Bioorg Med Chem Lett, 2015) are described below.

A short description of data set [1]: Drug metabolism in human liver microsomes assessed as compound metabolized at 1 uM after 15 mins. Particulars: read-out: Drug metabolism. The format is ADME. The method, boiled down: (§1)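 Test compound at 1 µM was incubated for 15 min with liver microsomes (human for HLM, rat for RLM). Read-out was % of compound metabolized.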
Data set [2] can be described thus: Drug metabolism in rat liver microsomes assessed as compound metabolized at 1 uM after 15 mins. The data set is classed as ADME. Particulars: read-out: Drug metabolism. The method, boiled down:
as §1
A general note: Liver microsomes are vesicles of endoplasmic reticulum, rich in cytochrome P450 enzymes.

The target in data set [3] is T1, Metabotropic glutamate receptor 5 (Rattus norvegicus, UniProt P31424). Description: Negative allosteric modulation at rat mGluR5 expressed in HEK293 cells by calcium mobilization assay. The format is functional, cell-based. In short, it runs like this: (§2)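 HEK293 cells stably expressing rat mGlu5 were run in a 'triple add' calcium mobilization assay that detects agonism, PAM and NAM activity together. Response amplitude was expressed as % of the maximal response to 100 µM glutamate. Values are the mean of three or more independent determinations.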
In general terms: Calcium assays in cells follow changes in intracellular calcium, usually with a dye or a luminescent sensor.

For data set [4], the target named is Metabotropic glutamate receptor 5 (Rattus norvegicus) (UniProt P31424). In words: Negative allosteric modulation at rat mGluR5 expressed in HEK293 cells by calcium mobilization assay relative to glutamate. Particulars: 30 uM.
Data set [5] has as its target T1, Metabotropic glutamate receptor 5. Description: Positive allosteric modulation at rat mGluR5 expressed in HEK293 cells by calcium mobilization assay. The data set is classed as functional, cell-based. The method, boiled down: as §2
The target in data set [6] is Metabotropic glutamate receptor 5 (Rattus norvegicus) (UniProt P31424). In words: Positive allosteric modulation at rat mGluR5 expressed in HEK293 cells assessed as amplitude of response at 30 uM by calcium mobilization assay relative to glutamate. The data set is classed as functional, cell-based. The method, boiled down:
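HEK293 cells stably expressing rat mGlu5 were used in a calcium mobilization assay. Test compound was given at 30 µM, and response amplitude is expressed as percent of the maximal response to 100 µM glutamate. Values are the average of three or more independent determinations.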

A short description of data set [7]: Plasma protein binding in human. The data set is classed as ADME, cell-free.
Data set [8] is described as follows: Plasma protein binding in rat. The data set is classed as ADME, cell-free.
The target in data set [9] is Metabotropic glutamate receptor 3 (Homo sapiens, UniProt Q14832). In words: Negative allosteric modulation at mGluR3 (unknown origin).
Data set [10] deals with Metabotropic glutamate receptor 1 (Homo sapiens, UniProt Q13255). In words: Positive allosteric modulation at mGluR1 (unknown origin).
The target in data set [11] is Metabotropic glutamate receptor 2 (Homo sapiens, UniProt Q14416). Description: Positive allosteric modulation at mGluR2 (unknown origin).
Data set [12] deals with Metabotropic glutamate receptor 4 (Homo sapiens, UniProt Q14833). In words: Positive allosteric modulation at mGluR4 (unknown origin).
Data set [13] addresses Metabotropic glutamate receptor 6 (Homo sapiens, UniProt O15303). In words: Positive allosteric modulation at mGluR6 (unknown origin).
Data set [14] deals with Metabotropic glutamate receptor 7 (Homo sapiens, UniProt Q14831). In words: Positive allosteric modulation at mGluR7 (unknown origin).
In data set [15] the target is Metabotropic glutamate receptor 8 (Homo sapiens, UniProt O00222). Description: Positive allosteric modulation at mGluR8 (unknown origin).
Another data set has as its target Cytochrome P450 2C9 (Homo sapiens, UniProt P11712). Description: Inhibition of human CYP2C9. The data set is classed as ADME. In short, it runs like this:
(§3)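 Cocktail assay in human liver microsomes using known probe substrates for the major CYP isoforms (2C9, 2D6, 3A4, 1A2). IC50 was determined for each isoform.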

A further data set concerns the target Cytochrome P450 2D6 (Homo sapiens, UniProt P10635). In words: Inhibition of human CYP2D6. The data set is classed as ADME. In short, it runs like this: as §3
The next data set addresses Cytochrome P450 3A4 (Homo sapiens, UniProt P08684). Description: Inhibition of human CYP3A4. The data set is classed as ADME. The method, boiled down:
as §3

A further data set deals with T2, Cytochrome P450 1A2 (Homo sapiens, UniProt P05177).
T2 sequence (P05177 whole entry): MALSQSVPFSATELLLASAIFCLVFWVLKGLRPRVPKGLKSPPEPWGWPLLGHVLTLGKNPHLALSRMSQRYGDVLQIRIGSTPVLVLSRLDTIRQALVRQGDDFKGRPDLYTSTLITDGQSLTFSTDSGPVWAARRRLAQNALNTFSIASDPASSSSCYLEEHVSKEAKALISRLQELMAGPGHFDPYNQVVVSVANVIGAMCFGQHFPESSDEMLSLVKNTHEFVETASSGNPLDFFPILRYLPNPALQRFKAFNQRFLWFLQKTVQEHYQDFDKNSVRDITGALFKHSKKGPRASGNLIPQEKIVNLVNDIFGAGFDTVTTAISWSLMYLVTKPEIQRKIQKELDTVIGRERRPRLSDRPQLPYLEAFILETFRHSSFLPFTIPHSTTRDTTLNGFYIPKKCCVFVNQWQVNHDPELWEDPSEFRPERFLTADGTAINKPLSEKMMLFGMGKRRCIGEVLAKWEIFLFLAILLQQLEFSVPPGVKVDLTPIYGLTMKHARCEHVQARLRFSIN
In words: Inhibition of human CYP1A2. The data set is classed as ADME. The method, boiled down:
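Cocktail assay in human liver microsomes with known probe substrates for CYP 2C9, 2D6, 3A4 and 1A2; IC50 determined.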

The nature of data set [16]: Terminal half-life in rat at 1 mg/kg, iv and 10 mg/kg, po. The format is ADME, organism-based. Particulars: in vivo, read-out: beta t1/2 (converted). In short, it runs like this:
(§4)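 Rat PK: compound formulated at 1 mg/mL in 20% HP-β-CD and given at 1 mg/kg IV and 10 mg/kg PO.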

Data set [17] concerns Rattus norvegicus. Description: Volume of distribution at steady state in rat at 1 mg/kg, iv and 10 mg/kg, po. The data set is classed as ADME, organism-based. Particulars: in vivo. The method, boiled down:
as §4

The subject of a further data set is Plasma. In words: AUC in rat plasma at 1 mg/kg, iv and 10 mg/kg, po. Particulars: in vivo. The data set is classed as ADME, organism-based.
The nature of data set [18]: Ratio of AUC in brain to plasma of rat at 1 mg/kg, iv and 10 mg/kg, po. The data set is classed as ADME, organism-based.
Data set [19] in a line: Fraction unbound in rat brain at 1 mg/kg, iv and 10 mg/kg, po. The data set is classed as ADME, organism-based.
The nature of data set [20]: Cmax in rat brain at 1 mg/kg, iv and 10 mg/kg, po. The format is ADME, organism-based.
In data set [21] the test system is Rattus norvegicus. Description: Antipsychotic activity in po dosed rat assessed as reversal of amphetamine-induced hyperlocomotion. The format is functional, organism-based. The method, boiled down: (§5)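 Rats dosed orally; reversal of amphetamine-induced hyperlocomotion scored as % reversal of amphetamine effect, across an oral dose range up to 100 mg/kg; terminal unbound brain concentrations calculated at the doses tested.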

Data set [22] has as its system Rattus norvegicus. In words: Antipsychotic activity in rat assessed as reversal of amphetamine-induced hyperlocomotion at 3 mg/kg, po. The format is functional, organism-based. Details: dose 3 mg/kg. In short, it runs like this: as §5
For data set [23], the system named is Rattus norvegicus. Description: Antipsychotic activity in rat assessed as reversal of amphetamine-induced hyperlocomotion at 56.6 mg/kg, po. The format is functional. In short, it runs like this:
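Rats were dosed orally and scored for reversal of amphetamine-induced hyperlocomotion, a model of antipsychotic activity. Doses tested went up to 100 mg/kg. Terminal unbound brain concentrations were calculated at the tested doses.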

The subject of data set [24] is Rattus norvegicus. In words: Antipsychotic activity in rat assessed as reversal of amphetamine-induced hyperlocomotion at 100 mg/kg, po. The data set is classed as functional. In short, it runs like this:
as §5

Data set [25] has as its system Rattus norvegicus. Description: Toxicity in rat assessed as pro-convulsive behavior up to 120 mg/kg, po by modified Irwin neurological test battery method. Details: dose 120 mg/kg, route oral. To be noted: in vivo. The data set is classed as organism-based.
In data set [26] the target is Metabotropic glutamate receptor 5 (Homo sapiens) (UniProt P41594). Description: Agonist activity at mGluR5 (unknown origin) at 30 uM.
A further data set deals with Canis familiaris. Description: Toxicity in dog assessed as dizziness at 0.5 mg/ml, iv. The data set is classed as organism-based, Canis lupus familiaris. Particulars: in vivo.

The source made the active and inactive calls. The rule behind the calls is not given here. A value given as a limit tells only on which side of the number the result lay.

Metabotropic glutamate receptor 5 (Rattus norvegicus), sequence (P31424 21-1203 limits assumed): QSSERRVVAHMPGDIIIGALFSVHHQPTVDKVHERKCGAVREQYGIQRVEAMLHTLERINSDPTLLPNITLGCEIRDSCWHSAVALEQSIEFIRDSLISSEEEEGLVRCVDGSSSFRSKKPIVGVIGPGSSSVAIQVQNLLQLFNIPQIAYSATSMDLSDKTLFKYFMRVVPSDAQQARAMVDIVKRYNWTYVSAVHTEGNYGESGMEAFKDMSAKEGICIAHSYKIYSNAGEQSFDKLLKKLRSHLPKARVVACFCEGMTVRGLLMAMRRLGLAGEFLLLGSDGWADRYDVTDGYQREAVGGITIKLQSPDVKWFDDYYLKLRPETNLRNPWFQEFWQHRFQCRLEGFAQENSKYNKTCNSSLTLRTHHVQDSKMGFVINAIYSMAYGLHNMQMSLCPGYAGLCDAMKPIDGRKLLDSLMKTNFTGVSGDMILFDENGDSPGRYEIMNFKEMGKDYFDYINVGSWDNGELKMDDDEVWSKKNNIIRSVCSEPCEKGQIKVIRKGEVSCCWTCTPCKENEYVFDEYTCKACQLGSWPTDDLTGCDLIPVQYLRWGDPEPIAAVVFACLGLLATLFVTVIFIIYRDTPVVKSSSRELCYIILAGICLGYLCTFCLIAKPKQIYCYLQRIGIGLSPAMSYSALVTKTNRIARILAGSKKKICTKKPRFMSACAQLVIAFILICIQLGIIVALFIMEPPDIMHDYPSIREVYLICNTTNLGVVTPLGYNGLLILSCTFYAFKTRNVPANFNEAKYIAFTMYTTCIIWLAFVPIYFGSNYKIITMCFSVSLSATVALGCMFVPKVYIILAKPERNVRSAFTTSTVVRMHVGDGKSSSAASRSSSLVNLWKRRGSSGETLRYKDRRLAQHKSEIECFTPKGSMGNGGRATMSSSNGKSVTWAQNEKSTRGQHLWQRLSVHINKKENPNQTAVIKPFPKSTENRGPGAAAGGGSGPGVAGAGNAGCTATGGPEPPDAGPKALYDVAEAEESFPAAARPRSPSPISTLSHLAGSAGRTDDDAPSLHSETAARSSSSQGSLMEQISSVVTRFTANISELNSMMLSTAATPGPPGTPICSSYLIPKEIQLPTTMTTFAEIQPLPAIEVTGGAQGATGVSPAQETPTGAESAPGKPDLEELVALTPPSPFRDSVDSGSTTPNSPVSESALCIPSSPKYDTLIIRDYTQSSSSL
T1 sequence (P31424 whole entry): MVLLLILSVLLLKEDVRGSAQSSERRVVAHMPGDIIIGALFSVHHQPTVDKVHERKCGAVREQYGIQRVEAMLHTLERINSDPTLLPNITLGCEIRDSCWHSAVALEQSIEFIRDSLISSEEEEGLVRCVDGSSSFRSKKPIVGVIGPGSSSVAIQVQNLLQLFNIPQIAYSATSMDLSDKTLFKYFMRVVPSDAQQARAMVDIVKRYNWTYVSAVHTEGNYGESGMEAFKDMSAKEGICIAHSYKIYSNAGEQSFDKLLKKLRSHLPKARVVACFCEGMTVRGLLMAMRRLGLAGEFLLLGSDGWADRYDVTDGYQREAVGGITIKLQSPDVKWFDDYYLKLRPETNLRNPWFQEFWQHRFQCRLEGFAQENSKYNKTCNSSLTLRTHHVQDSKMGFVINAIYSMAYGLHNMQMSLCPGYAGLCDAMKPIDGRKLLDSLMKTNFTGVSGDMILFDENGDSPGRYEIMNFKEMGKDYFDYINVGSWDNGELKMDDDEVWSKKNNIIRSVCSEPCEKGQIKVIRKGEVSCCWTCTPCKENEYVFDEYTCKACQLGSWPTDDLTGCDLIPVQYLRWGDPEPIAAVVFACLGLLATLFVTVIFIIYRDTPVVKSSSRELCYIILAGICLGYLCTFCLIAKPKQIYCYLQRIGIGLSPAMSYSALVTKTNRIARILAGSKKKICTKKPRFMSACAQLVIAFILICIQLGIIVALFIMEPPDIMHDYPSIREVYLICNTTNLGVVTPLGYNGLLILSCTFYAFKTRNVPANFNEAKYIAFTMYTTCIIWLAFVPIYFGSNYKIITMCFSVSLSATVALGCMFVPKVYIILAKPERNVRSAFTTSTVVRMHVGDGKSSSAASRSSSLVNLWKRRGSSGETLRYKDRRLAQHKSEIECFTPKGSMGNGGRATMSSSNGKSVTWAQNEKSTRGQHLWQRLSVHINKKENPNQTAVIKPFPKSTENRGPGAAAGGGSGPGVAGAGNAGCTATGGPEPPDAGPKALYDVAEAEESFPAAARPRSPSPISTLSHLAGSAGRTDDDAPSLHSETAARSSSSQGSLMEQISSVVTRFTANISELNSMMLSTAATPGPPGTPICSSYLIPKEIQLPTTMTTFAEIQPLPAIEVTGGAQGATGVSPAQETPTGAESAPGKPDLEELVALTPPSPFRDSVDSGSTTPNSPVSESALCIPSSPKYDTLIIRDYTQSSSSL
Metabotropic glutamate receptor 6, sequence (O15303 whole entry): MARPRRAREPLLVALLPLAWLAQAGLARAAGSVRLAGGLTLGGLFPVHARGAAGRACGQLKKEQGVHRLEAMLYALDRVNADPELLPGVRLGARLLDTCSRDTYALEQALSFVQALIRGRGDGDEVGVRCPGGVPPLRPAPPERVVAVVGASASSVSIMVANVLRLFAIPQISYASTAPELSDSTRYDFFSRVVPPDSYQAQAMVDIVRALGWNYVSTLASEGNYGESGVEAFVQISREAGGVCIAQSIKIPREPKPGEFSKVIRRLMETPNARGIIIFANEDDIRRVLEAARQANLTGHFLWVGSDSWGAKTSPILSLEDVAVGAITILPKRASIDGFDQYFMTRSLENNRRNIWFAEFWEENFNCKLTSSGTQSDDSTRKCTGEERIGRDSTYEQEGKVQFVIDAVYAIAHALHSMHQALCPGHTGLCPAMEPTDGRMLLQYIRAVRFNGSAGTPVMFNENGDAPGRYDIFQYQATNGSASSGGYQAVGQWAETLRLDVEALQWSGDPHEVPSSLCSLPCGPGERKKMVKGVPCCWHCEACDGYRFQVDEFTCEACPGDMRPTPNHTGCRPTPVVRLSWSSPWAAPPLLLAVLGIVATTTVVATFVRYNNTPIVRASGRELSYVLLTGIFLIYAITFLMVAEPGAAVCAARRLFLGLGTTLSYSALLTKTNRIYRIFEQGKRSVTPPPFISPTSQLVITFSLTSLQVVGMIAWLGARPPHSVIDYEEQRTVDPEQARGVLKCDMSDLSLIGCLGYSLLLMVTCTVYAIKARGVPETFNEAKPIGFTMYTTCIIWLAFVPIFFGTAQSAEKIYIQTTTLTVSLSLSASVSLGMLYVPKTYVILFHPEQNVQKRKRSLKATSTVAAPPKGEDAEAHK
Metabotropic glutamate receptor 7, sequence (Q14831 whole entry): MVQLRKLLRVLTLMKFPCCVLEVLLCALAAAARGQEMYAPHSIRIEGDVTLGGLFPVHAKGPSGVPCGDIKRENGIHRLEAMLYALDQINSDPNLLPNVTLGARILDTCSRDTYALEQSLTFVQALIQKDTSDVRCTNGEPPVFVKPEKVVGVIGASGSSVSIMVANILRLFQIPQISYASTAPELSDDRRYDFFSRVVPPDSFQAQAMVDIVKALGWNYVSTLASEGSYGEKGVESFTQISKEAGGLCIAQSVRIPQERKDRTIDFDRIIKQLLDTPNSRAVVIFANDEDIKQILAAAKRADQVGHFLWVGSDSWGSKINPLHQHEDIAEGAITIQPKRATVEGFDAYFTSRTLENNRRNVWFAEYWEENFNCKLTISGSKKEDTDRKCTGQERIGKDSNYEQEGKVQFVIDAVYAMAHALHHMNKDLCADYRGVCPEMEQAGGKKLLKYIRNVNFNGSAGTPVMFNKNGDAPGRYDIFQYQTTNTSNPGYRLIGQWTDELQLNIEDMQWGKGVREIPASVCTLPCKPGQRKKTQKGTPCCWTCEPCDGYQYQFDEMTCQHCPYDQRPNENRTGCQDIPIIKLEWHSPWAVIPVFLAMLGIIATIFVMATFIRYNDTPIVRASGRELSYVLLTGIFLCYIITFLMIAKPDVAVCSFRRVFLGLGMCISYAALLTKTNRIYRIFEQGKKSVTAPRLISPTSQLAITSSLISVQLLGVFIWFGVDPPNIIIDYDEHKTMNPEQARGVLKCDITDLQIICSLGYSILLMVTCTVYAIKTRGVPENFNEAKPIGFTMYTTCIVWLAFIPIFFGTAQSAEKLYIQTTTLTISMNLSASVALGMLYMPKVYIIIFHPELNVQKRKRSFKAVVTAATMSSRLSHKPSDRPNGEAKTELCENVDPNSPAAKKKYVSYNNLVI
Metabotropic glutamate receptor 3, sequence (Q14832 whole entry): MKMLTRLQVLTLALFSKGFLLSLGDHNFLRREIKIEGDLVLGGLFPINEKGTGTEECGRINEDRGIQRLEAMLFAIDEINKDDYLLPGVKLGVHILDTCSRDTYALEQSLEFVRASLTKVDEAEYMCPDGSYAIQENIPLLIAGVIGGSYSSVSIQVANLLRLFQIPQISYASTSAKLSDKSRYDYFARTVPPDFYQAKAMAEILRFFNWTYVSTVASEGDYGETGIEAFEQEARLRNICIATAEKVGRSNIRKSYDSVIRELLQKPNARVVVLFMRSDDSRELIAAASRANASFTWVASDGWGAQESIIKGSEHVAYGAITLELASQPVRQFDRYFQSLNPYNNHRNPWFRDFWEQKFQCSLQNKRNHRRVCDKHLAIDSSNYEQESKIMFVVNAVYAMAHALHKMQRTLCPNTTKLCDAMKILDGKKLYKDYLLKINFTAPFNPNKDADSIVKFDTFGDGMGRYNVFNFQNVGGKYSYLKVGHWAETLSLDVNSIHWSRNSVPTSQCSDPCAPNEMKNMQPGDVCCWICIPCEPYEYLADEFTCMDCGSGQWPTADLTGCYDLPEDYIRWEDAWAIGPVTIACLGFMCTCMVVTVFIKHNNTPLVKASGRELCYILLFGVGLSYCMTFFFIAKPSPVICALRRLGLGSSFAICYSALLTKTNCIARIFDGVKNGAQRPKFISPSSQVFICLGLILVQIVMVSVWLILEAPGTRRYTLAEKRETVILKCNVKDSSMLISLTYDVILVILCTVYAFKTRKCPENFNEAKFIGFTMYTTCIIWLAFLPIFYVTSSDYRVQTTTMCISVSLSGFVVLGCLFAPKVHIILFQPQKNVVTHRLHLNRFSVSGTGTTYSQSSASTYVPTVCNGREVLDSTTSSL

Turning to `O=c1n(-c2ccc(F)cc2)ccc2nc(COc3ccccc3)c(Cl)n12`, the metabolised at 0.25 h, 1 µM in data set [1] stood at 6%; in data set [2] it was 73%. Besides, the IC50 came out at 218 nM in data set [3] (read-out: IC50) and 5 nM in data set [4].
With `O=c1n(-c2ccc(F)cc2)ccc2nc(COc3ccccc3)cn12`, the EC50 (as a rule, the concentration needed to bring the measured effect to its halfway point) in [5] is 310 nM; in data set [10], greater than 10000 nM; in data set [11], greater than 10000 nM; in data set [12], greater than 10000 nM; in data set [13], greater than 10000 nM; in [14], greater than 10000 nM. This molecule returned an EC50 in [15] greater than 10000 nM. Besides, the Emax – broadly, the greatest response seen or fitted, relative to the assay's reference – in data set [6] amounted to 83%. Also, the metabolised at 0.25 h, 1 µM in data set [1] is 14%; in [2], 27%. Besides, the PPB in data set [7] amounted to 96.4%; in data set [8], 93.1%. This molecule displayed an IC50 in [9] of 630 nM.
On to `Cc1c(COc2ccccc2)nc2n1C(=O)N(c1ccc(F)cc1)CC2`, for which the metabolised at 0.25 h, 1 µM came to 21% in [1] and 46% in data set [2]. Further, the IC50 in data set [3] (read-out: pIC50 (converted)) was 525 nM; in [4], 529 nM.
Take `O=C1N(c2ccc(F)cc2)CCc2nc(COc3ccccc3)c(Cl)n21`: the IC50 in data set [3] (read-out: pIC50 (converted)) is 132 nM; in data set [4], 133 nM.
Consider `O=C1N(c2cccc(F)c2)CCc2nc(COc3ccccc3)cn21`, for which, in data set [5], the EC50 stood at 218 nM. Further, in data set [6], the Emax is 82%. The metabolised at 0.25 h, 1 µM in [1] came out at 20%; in [2] it was 78%.
Turning to `O=C1N(c2ccc(F)cc2)CCc2nc(COc3ccccc3)cn21`, the EC50 in [5] was 86 nM; in data set [10], greater than 10000 nM; in [11], greater than 10000 nM; in data set [12], greater than 10000 nM; in [13] it was greater than 10000 nM; in [14], greater than 10000 nM. This molecule also came in with an EC50 in data set [15] greater than 10000 nM. In addition, the Emax in data set [6] was 70%. The results for the metabolised at 0.25 h, 1 µM in data set [1] and in data set [2] were 18% and 19%, respectively. Besides, the PPB in data set [7] was 90.3%; in [8], 88.1%. Moreover, the IC50 on Cytochrome P450 2C9 was greater than 20000 nM; on Cytochrome P450 2D6 it was greater than 20000 nM; at Cytochrome P450 3A4 it was greater than 20000 nM; against Cytochrome P450 1A2, greater than 20000 nM; in data set [9] it was 290 nM. In addition, the half-life in data set [16] was 55.8 min. This molecule had a Vdss in the data set on Rattus norvegicus [17] of 1.4 L/kg. For the same molecule, the AUC (as a rule, concentration integrated over time) with Plasma stood at 7.2 µM·h. In addition, the Kp (usually tissue or fluid exposure divided by exposure in the circulation) in data set [18] amounted to 1.8. Moreover, in data set [19], the fraction unbound (commonly the share of the substance not bound to proteins or other matrix) is 0.062. Further, in [20], the highest level (Cmax) was 6.05 µM. In addition, the Activity entry is “Dose-dependent effect” with Rattus norvegicus [21]; 50% with Rattus norvegicus [23]; 50% in the data set on Rattus norvegicus [24]; “Toxic” in the data set with Rattus norvegicus [25]; “Toxic” in the data set on Canis familiaris. For the same molecule, the outcome with Rattus norvegicus [22] was Active. In addition, the result in data set [26] was inactive.
As to `Cc1cn(-c2ccc(F)cc2)c(=O)n2cc(COc3ccccc3)nc12`, the metabolised at 0.25 h, 1 µM in [1] was 36%; in data set [2], 71%. Further, the results for the IC50 in data set [3] (read-out: IC50) and in [4] were 1000 nM and 16 nM, respectively.
Consider `Cc1nc(-n2ccc3nc(COc4ccccc4)cn3c2=O)ccc1F`, for which, in data set [5], the EC50 is 375 nM. Also, in [6], the Emax was found to be 77%. Further, the metabolised at 0.25 h, 1 µM was 8% in data set [1] and 50% in data set [2].
The corresponding values for `Cc1nc(N2CCc3nc(COc4ccccc4)cn3C2=O)ccc1F` are 183 nM, 91%, 31% and 93%.
As to `Cc1cc(N2CCc3nc(COc4ccccc4)cn3C2=O)ccc1F`, in data set [5], the concentration for a half-maximal effect (EC50) came out at 130 nM. Also, the Emax in [6] was determined as 91%. Moreover, the figures for the metabolised at 0.25 h, 1 µM in [1] and in data set [2] were 10% and 37%, respectively.
